# Only some compounds are listed: those with a hit (about 1.3% of all), similar ones and a draw of the others.
# DAGLB inhibitor – blocks human DAGLB lipase activity; inhibition, % at 5.17 µM; 340,000 tested, 0.059% active; HEK293T DAGLB membrane lysate, EnzChek fluorogenic substrate; in the data active = inhibition above about 34%;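 also: 0% = enzyme with vehicle and 100% = wells lacking enzyme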
# ANO1 activ – mouse TMEM16A channel activation, primary screen; HEK293 TMEM16A/YFP-H148Q/I152L, iodide quench fluorescence; active compounds read low; B-score at 10 µM; Q8BHY3; 340,000 tested, 0.3% active;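 active = fluorescence-ratio B-score plate-corrected deviation score at least 3 library SD below zero, with starting fluorescence score within 5 deviations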;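 also: channel opened by trigger with iodide after compound preincubation; score built on the fluorescence ratio of max minus min over baseline; more negative score means more quench and so TMEM16A activation or potentiation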
# Target sequence (Q8BHY3 whole entry, looked up): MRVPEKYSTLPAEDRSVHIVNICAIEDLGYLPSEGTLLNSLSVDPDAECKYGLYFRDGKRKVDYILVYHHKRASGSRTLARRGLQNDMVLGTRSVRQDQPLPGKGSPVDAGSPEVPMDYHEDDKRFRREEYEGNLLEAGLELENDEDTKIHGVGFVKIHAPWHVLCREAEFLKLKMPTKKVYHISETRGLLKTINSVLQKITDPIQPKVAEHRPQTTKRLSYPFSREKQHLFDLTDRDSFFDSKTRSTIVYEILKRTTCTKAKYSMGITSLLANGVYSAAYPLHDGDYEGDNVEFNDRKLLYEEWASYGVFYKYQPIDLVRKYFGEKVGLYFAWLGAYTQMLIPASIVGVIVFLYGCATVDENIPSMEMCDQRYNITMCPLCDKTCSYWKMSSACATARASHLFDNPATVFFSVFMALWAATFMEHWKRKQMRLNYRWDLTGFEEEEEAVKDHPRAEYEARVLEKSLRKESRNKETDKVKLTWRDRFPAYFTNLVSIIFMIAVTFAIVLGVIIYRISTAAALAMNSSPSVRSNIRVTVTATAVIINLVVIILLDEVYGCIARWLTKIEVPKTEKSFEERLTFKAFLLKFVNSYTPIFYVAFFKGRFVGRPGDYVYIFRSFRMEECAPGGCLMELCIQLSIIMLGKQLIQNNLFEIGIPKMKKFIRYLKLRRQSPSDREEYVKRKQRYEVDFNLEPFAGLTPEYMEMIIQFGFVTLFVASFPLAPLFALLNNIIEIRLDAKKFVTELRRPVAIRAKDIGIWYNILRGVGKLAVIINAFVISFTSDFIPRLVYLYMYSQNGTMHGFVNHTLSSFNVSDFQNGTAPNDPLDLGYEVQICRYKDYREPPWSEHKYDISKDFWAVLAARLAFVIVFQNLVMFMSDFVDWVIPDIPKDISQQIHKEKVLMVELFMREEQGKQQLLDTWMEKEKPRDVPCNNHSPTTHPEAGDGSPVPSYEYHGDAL
# TMEM16A inh – mouse TMEM16A channel inhibition, primary screen; AID 588511; HEK293 TMEM16A/YFP iodide influx fluorescence, ionomycin; 310,000 tested, 1.2% active; normalized B-score (activity score, 25-100; higher = stronger inhibition) at 10 µM;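 active = ratio plate-corrected score three or more library SD toward inhibition, starting fluorescence score within five deviations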;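 also: score derived from kinetic fluorescence span divided by baseline fluorescence per well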
# MT1-MMP act inh – blocks activation of human MT1-MMP | GFP/RFP ratio change, % at 20 µM | AID 651647 | P50281 | 360,000 tested, 0.061% active | HT1080 RFP-PRO-GFP cells, GFP/RFP ratio fluorescence, overnight; percent of plate control window, DMSO zero;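 active = GFP/RFP ratio change of at least 30% with cell ATP level not reduced by more than half and red fluorescence within 50% of control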
#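 Assay system: RFP-PRO-GFP reporter HT1080 cells; read-out basis: GFP/RFP fluorescence ratio; benchmarks: DMSO wells and RFP-L50D-GFP cells; doses: 20 µM single dose, 1% DMSO; schedule: overnight cell settling, then overnight compound exposure, 37 °C, 5% CO2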
# Active calls of the source: *; i = inactive; / = no result given.
SMILES,DAGLB inhibitor,ANO1 activ,TMEM16A inh,MT1-MMP act inh
CC(=O)Nc1ccc(C(=O)Nc2cccc(S(=O)(=O)N(C)c3ccccc3)c2)cc1,-2.4,i,/,7.1
COc1ccc(OC)c(S(=O)(=O)Nc2ccccc2C(F)(F)F)c1,-0.6,i,i,-4.7
CC(Oc1ccc(Cl)cc1Cl)C(=O)Nc1ccc(S(=O)(=O)Nc2cnc3ccccc3n2)cc1 (stereo not given),/,/,100*,/
Cc1[nH]c2ccccc2c1C(=O)CSC(=S)N1CCCCC1,-4.5,-11.7*,i,0.4
COc1ccc(CN(C)CC(=O)Nc2cccc(S(=O)(=O)N(C)c3ccccc3)c2)c(OC)c1,-2.3,i,/,12.2
COC1=C/C(=C/c2c(N)n3nc(CC(=O)N4CCCC4)sc3nc2=O)C=CC1=O,-0.4,-5.71*,i,-31.7
CCOC(=O)c1sc(NC(=O)c2cc(-c3ccccc3)nc3ccccc23)c(C#N)c1C,0.5,i,100*,-15.8
CC(=O)Nc1ccc(S(=O)(=O)N(C)CC(=O)Nc2ccccc2N2CCCC2)cc1,1.9,i,i,2.5
NNC(=O)c1sccc1OCc1ccc(Cl)cc1Cl,-3.4,i,25*,-2.7
C#CCOCCOCCOCCNc1nc(N2CCN(C(=O)CCCCCCCCCCNC(=O)Cn3cc(CCCCCN)nn3)CC2)nc(N2CCN(C(=O)CCCCCCCCCCNC(=O)[C@H]([C@@H](C)CC)n3cc(CCCCCN)nn3)CC2)n1,2.1,-13.5*,25*,10.4
COC(=O)c1cc(S(=O)(=O)NCCc2ccc(C)cc2)c[nH]1,-1.2,i,25*,-1.2
O=C(Nc1ccc(Cl)c(C(F)(F)F)c1)NC1CC2CCCC(C1)N2Cc1ccccc1 (stereo not given),/,/,100*,/
CCc1cc(=O)n2c([nH]c3ccccc32)c1C#N,0.0,i,i,1.4
COc1ccccc1-c1ccc(SCc2ccccc2F)nn1,-8.2,i,25*,-2.4
COc1ccc(CCOC(=O)c2ccc(NC(=O)CC#N)cc2)cc1,-4.6,i,i,-3.1
C/C(=N/NC(=O)c1nnn(-c2nonc2N)c1CSc1ccc(C)cc1)c1ccncc1,-3.9,/,/,2.3
O=C(CC1Sc2ccccc2NC1=O)NNc1cc(Cl)ccc1Cl (stereo not given),1.5,i,/,1.5
COc1ccc(C)cc1Nc1n[n+](-c2ccccc2)c(-c2ccc(OC)c(OC)c2OC)s1,5.4,i,i,1.5
CC1CCCCN1S(=O)(=O)Cc1ccccc1Cl (stereo not given),-1.2,i,i,1.8
CCOC(=O)c1cc2c(c(-c3ccccc3)n1)[C@H](CCO)N(S(=O)(=O)C(C)(C)C)C2,-1.5,/,/,1.1
CSc1ccc2c(c1)N(CCC1CCCCN1C)c1ccccc1S2 (stereo not given),3.9,i,25*,-15.1
COCCNC(=O)C1(C)CCCN(C(=O)c2cccc(Cl)c2)C1 (stereo not given),/,/,/,-1.6
CCOC(=O)c1sc(NC(=O)c2ccc(S(=O)(=O)N(C)C)cc2)nc1C,-3.2,-13.9*,i,3.8
CCOC(=O)c1sc(NC(=O)CSc2n[nH]c(-c3ccccc3)n2)c(C#N)c1C,-2.0,i,100*,-4.9
O=S(=O)(Nc1c(S(=O)(=O)c2ccccc2)c2nc3ccccc3nc2n1C1CCCCC1)c1ccccc1,-5.0,i,100*,-7.5
SMILES,DAGLB inhibitor,ANO1 activ,TMEM16A inh,MT1-MMP act inh
COc1cccc(CNC(=O)[C@@H]2CCCN2C(=O)[C@H]2CCCCN2S(=O)(=O)c2ccc(OC)c(C)c2)c1,/,/,/,2.4
COc1ccc(NC(=O)COC(=O)c2ccco2)c([N+](=O)[O-])c1,-2.2,i,i,0.1
Cc1ccc(-c2nc(CCNC(=O)c3ccco3)cs2)cc1,-4.0,i,25*,-0.1
COc1ccccc1N1CCN(C(=O)c2cc(=O)c3ccc(C)cc3o2)CC1,-3.8,i,i,-3.0
COc1cccc(CN(C)C(=O)c2cccc(S(=O)(=O)NCc3ccccc3)c2)c1OC,-2.4,i,i,4.5
CCCCNC(=S)Nc1ccc([N+](=O)[O-])cc1,-3.7,i,100*,-5.6
COc1cc2oc(=O)cc(-c3ccc(-c4ccc(CO)cc4)cc3)c2c(OC)c1OC,-2.7,i,/,-11.3
COc1cccc(CN2CCc3ccc(NC(=O)CCc4ccc(C)cc4)cc3C2)c1O,-3.4,i,25*,-1.1
CN(Cc1ccccc1)C(=O)[C@@H]1CCCN1C(=O)[C@@H]1CCCN1C(=O)OC(C)(C)C,/,/,/,1.6
COC(C(=O)Nc1ccnn1C1CCN(Cc2ccc(C)s2)CC1)c1ccccc1 (stereo not given),0.1,i,i,0.5
CCc1c(O)nc(SC2CC(=O)N(c3ccccc3)C2=O)[nH]c1=O (stereo not given),0.6,-29.4*,i,-10.8
